Assay results as given in ChEMBL document CHEMBL1125583, “Synthesis of an (iodovinyl)misonidazole derivative for hypoxia imaging” (J Med Chem, 1991).

Tests used:
[1] = Compound was tested for the partition coefficient between octanol and water.; assay type: physicochemical
Method in brief: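 Octanol/water partition: octanol and water mutually pre-saturated for 24 h before the study; compound absorbance read at 318 nm in the water-saturated octanol phase and in the octanol-saturated water phase; coefficient taken as the ratio of the two absorbances.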

CaOs-1 cell line = assay: Anoxic/Oxic uptake ratio was measured in CaOs-1 cell line at 3h.; assay type: functional, cell-based; details: Canis lupus familiaris
Method in brief: (§1)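 [131I]-labelled agent at 50 μM in 1 mL medium (25 mM HEPES), rinsed then replaced with fresh labelled medium. Monolayers (exponential or unfed plateau phase) held as thin film at 37 °C under 95% air/5% CO2 (oxic) or 95% N2/5% CO2 (anoxic) for 3 h. Cells trypsinized, gamma-counted, uptake as pmol/10^6 cells. Ratio = anoxic/oxic uptake, three plates.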

EMT6 = assay: Anoxic/Oxic uptake ratio was measured in EMT-6 cell line at 3h.; assay type: functional, cell-based; details: Mus musculus; method in brief: as §1
RIF-1 = assay: Anoxic/Oxic uptake ratio was measured in RIF-1 cell line at 3h.; assay type: functional, cell-based; details: Mus musculus; method in brief: as §1
Rattus norvegicus = species: Rattus norvegicus; assay: Anoxic/Oxic uptake ratio was measured in rat myocytes at 3h.; assay type: functional
Method in brief: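 Adult rat myocytes from collagenase dissociation, cultured overnight at 37 °C in modified MEM. Thin medium layer with 50 μM [131I]-labelled agent at 37 °C under 95% air/5% CO2 or 95% N2/5% CO2, anoxia confirmed by dithionite/methylene blue indicator. Cells rinsed cold, EtOH-fixed, counted microscopically, scraped and gamma-counted. Uptake as dpm per cells; eight plates.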

V79 = assay: Anoxic/Oxic uptake ratio was measured in V-79 cell line at 3h.; assay type: functional, cell-based; details: Cricetulus griseus; method in brief: as §1

| Partition coefficient [1] | Compound | Uptake ratio (CaOs-1 cell line) | Uptake ratio (EMT6) | Uptake ratio (RIF-1) | Uptake ratio (Rattus norvegicus) | Uptake ratio (V79) |
| --- | --- | --- | --- | --- | --- | --- |
| 0.41 | COC[C@H](O)Cn1ccnc1[N+](=O)[O-] | – | – | – | – | – |
| 2.87 | COC[C@H](O)Cn1cc(Br)nc1[N+](=O)[O-] | – | – | – | – | – |
| 2.52 | O=[N+]([O-])c1nccn1C[C@@H](O)C/C=C/I | 10.2 | 11 | 23.2 | 22 | 12.5 |

| Compound | Partition coefficient [1] | Uptake ratio (CaOs-1 cell line) | Uptake ratio (EMT6) | Uptake ratio (RIF-1) | Uptake ratio (Rattus norvegicus) | Uptake ratio (V79) |
| --- | --- | --- | --- | --- | --- | --- |
| O=[N+]([O-])c1nccn1C[C@@H](O)CF | 0.4 | 18 | 12.6 | 28.5 | 20.3 | 27.3 |
